From ChEMBL document CHEMBL4387709, “Discovery of Quinoline Analogues as Potent Antivirals against Enterovirus D68 (EV-D68)” (J Med Chem, 2019)
Calls of active or inactive are those of the source. No cut-off for these calls is given here.

Tests used:
RD [1] = assay: Inhibition of 2C protein in Enterovirus D68 US/KY/14-18953 infected in human RD cells assessed as reduction of VP1 expression at 1 uM measured at 9 hrs post infection by DAPI-staining based microscopy; format: cell-based
Outline: (§1)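 Fixed at 9 hpi (4% formaldehyde), 0.2% Triton X-100 permeabilized, blocked with 10% bovine serum. Stained with rabbit anti-VP1 plus Alexa-488 secondary, nuclei with 300 nM DAPI. Confocal microscopy.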

enterovirus D68 [2] = assay: Antiviral activity against Enterovirus D68 US/KY/14-18953 infected in human RD cells assessed as inhibition of virus-induced cytopathic effect incubated for 5 mins under shaking condition and measured after 3 days by neutral red dye-based photometric method; format: functional, organism-based; details: Enterovirus D, US/KY/14-18953, RD
Outline: (§2)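 RD cells seeded one day ahead to ~90% confluence, PBS (Mg/Ca) wash, infected at ~MOI 0.01 with EV-D68 in DMEM/2% FBS/30 mM MgCl2 at 33 °C, 5% CO2. Compounds and 1% P/S added after 1 h. Plates shaken ~5 min, held 3 days, viable cells stained with neutral red (66 µg/ml), A540 read. EC50 from dose-response fits, triplicates.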

enterovirus D68 [3] = assay: Antiviral activity against Enterovirus D68 US/KY/14-18953 infected in human SH-SY5Y cells assessed as inhibition of virus-induced cytopathic effect incubated for 5 mins under shaking condition and measured after 3 days by neutral red dye-based photometric method; format: functional, organism-based; details: Enterovirus D, US/KY/14-18953, SH-SY5Y
Outline: (§3)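 Virus at ~MOI 1 applied to SH-SY5Y cells (50% DMEM/50% F-12, 10% FBS) at ~90% confluence in DMEM/2% FBS/30 mM MgCl2 at 33 °C. Compounds added after 1 h with 1% P/S, shaken ~5 min, incubated 3 days. Viability read by neutral red uptake (A540). EC50 fitted from dose-response, triplicate.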

RD [4] = assay: Inhibition of 2C protein in Enterovirus D68 US/KY/14-18953 infected in human RD cells assessed as reduction of viral RNA synthesis at 1 uM measured at 9 hrs post infection by reagent-based RT-qPCR method relative to control; format: cell-based
Outline: (§4)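 DNase-treated. 1.2 µg reverse-transcribed with oligo(dT)18. qPCR run 95 °C 10 min, then 40 cycles of 95 °C 15 s/60 °C 60 s, with melt curve. Compared with DMSO control, one-way ANOVA, mean of two experiments ± SD.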

enterovirus D68 [5] = assay: Antiviral activity against Enterovirus D68 […] infected in human RD cells assessed as inhibition of virus-induced cytopathic effect incubated for 5 mins under shaking condition and measured after 3 days by neutral red dye-based photometric method; format: functional, organism-based; details: Enterovirus D; outline: as §2
enterovirus D68 [6] = assay: Antiviral activity against Enterovirus D68 US/KY/14-18953 infected in human A172 cells assessed as inhibition of virus-induced cytopathic effect incubated for 5 mins under shaking condition and measured after 3 days by neutral red dye-based photometric method; format: functional, organism-based; details: Enterovirus D, US/KY/14-18953, A 172
Outline: (§5)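 A172 cells (DMEM, 10% FBS) grown ~90% confluent, infected with EV-D68 at ~MOI 0.3 in DMEM/2% FBS/30 mM MgCl2 and kept at 33 °C. P/S and compounds added 1 h later. Brief orbital shaking, then 3-day incubation. Neutral red staining with 540 nm absorbance. EC50 from best-fit dose-response curves in triplicate.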

enterovirus D68 [7] = assay: Antiviral activity against Enterovirus D68 US/MO/14-18949 infected in human RD cells assessed as inhibition of virus-induced cytopathic effect incubated for 5 mins under shaking condition and measured after 3 days by neutral red dye-based photometric method; format: functional, organism-based; details: Enterovirus D, US/MO/14-18949, RD; outline: as §2
Influenza A virus = assay: Antiviral activity against Influenza A virus (A/California/07/2009(H1N1)) at 10 uM after 2 days by plaque assay; format: functional, organism-based
enterovirus D68 [8] = assay: Antiviral activity against Enterovirus D68 US/MO/14-18947 infected in human SH-SY5Y cells assessed as inhibition of virus-induced cytopathic effect incubated for 5 mins under shaking condition and measured after 3 days by neutral red dye-based photometric method; format: functional, organism-based; details: Enterovirus D, US/MO/14-18947, SH-SY5Y; outline: as §3
Influenza B virus = assay: Antiviral activity against Influenza B virus (B/Brisbane/60/2008) at 10 uM after 2 days by plaque assay; format: functional, organism-based
A 172 = assay: Cytotoxicity against human A172 cells after 3 days by neutral red dye-based photometric method; format: cell-based; details: a 172, 72 h
Outline: (§6)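 Uninfected cells run as in the CPE assay (33 °C, 3 days, same media) with compound. Viability by neutral red staining and 540 nm absorbance. CC50 from dose-response curves, triplicate experiments.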

RD [9] = assay: Inhibition of 2C protein in Enterovirus D68 US/KY/14-18953 infected in human RD cells assessed as reduction of VP1 expression at 1 uM measured at 9 hrs post infection by Western blot analysis; format: cell-based
Outline: (§7)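 Equal protein separated and blotted to PVDF. Probed with rabbit anti-VP1 and mouse anti-GAPDH (1:3,000), HRP secondary, chemiluminescent detection. Mean of two independent experiments ± SD.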

HeLa = assay: Cytotoxicity against human HeLa cells after 3 days by neutral red dye-based photometric method; format: cell-based; details: 72 h; outline: as §6
SH-SY5Y = assay: Cytotoxicity against human SH-SY5Y cells after 3 days by neutral red dye-based photometric method; format: cell-based; details: 72 h; outline: as §6
enterovirus D68 [10] = assay: Antiviral activity against Enterovirus D68 US/MO/14-18947 infected in human RD cells assessed as inhibition of virus-induced cytopathic effect incubated for 5 mins under shaking condition and measured after 3 days by neutral red dye-based photometric method; format: functional, organism-based; details: Enterovirus D, US/MO/14-18947, RD; outline: as §2
enterovirus D68 [11] = assay: Antiviral activity against Enterovirus D68 US/IL/14-18956 infected in human RD cells assessed as inhibition of virus-induced cytopathic effect incubated for 5 mins under shaking condition and measured after 3 days by neutral red dye-based photometric method; format: functional, organism-based; details: Enterovirus D, US/IL/14-18956, RD; outline: as §2
A549 = assay: Cytotoxicity against human A549 cells after 3 days by neutral red dye-based photometric method; format: cell-based; details: a549, 72 h; outline: as §6
enterovirus D68 [12] = assay: Antiviral activity against Enterovirus D68 US/MO/14-18947 infected in human A172 cells assessed as inhibition of virus-induced cytopathic effect incubated for 5 mins under shaking condition and measured after 3 days by neutral red dye-based photometric method; format: functional, organism-based; details: Enterovirus D, US/MO/14-18947, A 172; outline: as §5
[13] = Inhibition of sodium channel in rat dorsal root ganglia neurons assessed as reduction in veratridine-induced intracellular calcium influx at 2 to 50 uM after overnight incubation by Fura-2AM dye based fluorescence microscopy; format: cell-based
RD [14] = assay: Inhibition of 2C protein in Enterovirus D68 US/KY/14-18953 infected in human RD cells assessed as reduction of VP1 expression at 3 uM measured at 9 hrs post infection by DAPI-staining based microscopy; format: cell-based; outline: as §1
RD [15] = assay: Inhibition of 2C protein in Enterovirus D68 US/KY/14-18953 infected in human RD cells assessed as reduction of viral RNA level at 3 uM measured at 9 hrs post infection by RT-qPCR method relative to control; format: cell-based; outline: as §4
[16] = Inhibition of sodium channel in rat dorsal root ganglia neurons assessed as reduction in veratridine-induced intracellular calcium influx at 20 to 50 uM after overnight incubation by Fura-2AM dye based fluorescence microscopy; format: cell-based
RD [17] = assay: Inhibition of 2C protein in Enterovirus D68 US/KY/14-18953 infected in human RD cells assessed as reduction of VP1 expression at 3 uM measured at 9 hrs post infection by Western blot analysis; format: cell-based; outline: as §7
[18] = Selectivity index, ratio of CC50 for human RD cells to EC50 for Enterovirus D68 US/KY/14-18953 infected in human RD cells; format: toxicity, cell-based; details: read-out: Ratio CC50/EC50
[19] = (§8) Cytotoxicity against human RD cells after 3 days by neutral red dye-based photometric method; format: cell-based; details: RD cells
RD [20] = assay: as §8; format: cell-based; details: rd, 72 h

Row | Structure (SMILES) | EC50 (enterovirus D68 [2]) | EC50 (enterovirus D68 [3]) | EC50 (enterovirus D68 [5]) | EC50 (enterovirus D68 [6]) | EC50 (enterovirus D68 [7]) | Activity (Influenza A virus) | EC50 (enterovirus D68 [8]) | Activity (Influenza B virus) | CC50 (A 172) | inhibition (RD [9]) | CC50 (HeLa) | CC50 (SH-SY5Y) | EC50 (enterovirus D68 [10]) | CC50 (A549) | EC50 (enterovirus D68 [12]) | selectivity ratio [18] | CC50 (RD [20]) | other results
1 | CN(C)CCNC(=O)c1cc(-c2cccs2)nc2ccccc12 | 0.04 µM | 0.1 µM | 0.05 µM | 0.02 µM | 0.05 µM | inactive | 0.01 µM | inactive | 73.8 µM | Active | 51.2 µM | 136 µM | 0.06 µM | 98.8 µM | 0.1 µM |  |  | inhibition (RD [1]): Active; inhibition (RD [4]): > 99%; EC50 (enterovirus D68 [11]): 0.06 µM
2 | CN(C)CCNC(=O)c1cc(-c2ccccc2)nc2ccccc12 | 0.4 µM | 0.4 µM | 0.6 µM | 0.4 µM | 0.6 µM | inactive | 0.2 µM | inactive | 88.4 µM | Active | 68.7 µM | > 300 µM | 0.3 µM | 121 µM | 0.3 µM |  |  | inhibition (RD [1]): Active; inhibition (RD [4]): > 99%; inhibition (INH) [13]: Not Active; EC50 (enterovirus D68 [11]): 0.2 µM
3 | CCCCOc1cc(C(=O)NCCN(CC)CC)c2ccccc2n1 [DIBUCAINE] | 5.3 µM | 1.7 µM | 2 µM | 3.7 µM | 2.9 µM | inactive | 1.9 µM | inactive | > 30 µM | inactive | 36 µM | > 30 µM | 3.5 µM | 37.5 µM | 1.9 µM |  |  | inhibition (RD [14]): Active; inhibition (RD [15]): 80%; inhibition (INH) [16]: Active; inhibition (RD [17]): Active
4 | N=C(N)N [GUANIDINE] | 219 µM |  |  |  |  |  |  |  |  |  |  |  |  |  |  | > 1.4 |  | CC50 at 72 h [19]: > 300 µM
5 | CCN(CC)CCNC(=O)c1cc(OCC2CC2)nc2ccccc12 | 7.1 µM |  |  |  |  |  |  |  |  |  |  |  |  |  |  | 5.4 | 38.5 µM | 
6 | CN(C)CCCNC(=O)c1cc(-c2ccccc2)nc2ccccc12 | 3.5 µM |  |  |  |  |  |  |  |  |  |  |  |  |  |  | 12.8 | 44.9 µM | 
7 | NNC(=O)c1cc(-c2ccccc2)nc2ccccc12 | 100 µM |  |  |  |  |  |  |  |  |  |  |  |  |  |  | > 3 | > 300 µM | 
